Assay results reported in the EternaBench riboswitch data.

Tested on: MS2 coat protein
Experiment: apparent Kd, MS2 coat protein; higher = weaker binding; RNA-MaP array; FMN 200 µM where present
How it was run: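 Two titrations, one without ligand and one with constant ligand, were run with SNAP-549-labelled MS2 coat protein from 0.7 or 1.5 nM, doubling to 3 µM. The targets were designs transcribed by stalled E. coli RNA polymerase on Illumina sequencing-chip clusters, in 100 mM Tris-HCl pH 7.5, 80 mM KCl, 4 mM MgCl2, BSA, DTT, yeast tRNA and Tween-20. The apparent Kd is the median of filtered per-cluster binding-curve fits, with green signal normalised to red-channel RNA signal and control-cluster median Fmax.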

[1] = designed as: OFF switch for flavin mononucleotide, no ligand
[2] = ligand present: flavin mononucleotide, designed as: OFF switch for flavin mononucleotide
[3] = designed as: ON switch for flavin mononucleotide, no ligand
[4] = ligand present: flavin mononucleotide, designed as: ON switch for flavin mononucleotide

Sequence: UGGACUGGGCAGAAGGGACAUGAGGAUCACCCAUGUCUUGGGCUACUUCAGUCAGGAUAUGCCCGUUGAAUAUCCGUGCAUCAA
- apparent Kd [1]: 10.2 nM
- apparent Kd [2]: 52.6 nM

Sequence: CGAUGUUAUGCAGGAUAUCUCUCUUGUUUGAGGAGAGAAGGGCAUAGGGAGACAUACGCCUUAUUACAUGAGGAUCACCCAUGU
- apparent Kd [1]: 8.83 nM
- apparent Kd [2]: 8 nM

Sequence: CACGUCAGGAAACGGAGCGGCCAACAUGAGGAUCACCCAUGUGAGGAUAUGCCUACUAAAAGUAGGCAGAAGGCGCAAUUGGCA
- apparent Kd [1]: 29.1 nM
- apparent Kd [2]: 39.9 nM

Sequence: CUUUUGUGAGGAUAUCGGUAGUAAUACAAUAGUAUUACUACUGAGAAGGCACAUGAGGAUCACCCAUGUUCCUC
- apparent Kd [1]: 49.2 nM
- apparent Kd [2]: 305 nM

Sequence: UCCUCGUCAGGAUAUCCACGGAAUAGCGGGAUACCGAGCGUGGAGAAGGGACAUGAGGAUCACCCAUGUAAAAU
- apparent Kd [1]: 29.4 nM
- apparent Kd [2]: 61.2 nM

Sequence: GUAAUUAUAUAGGAUAUCGAACUUAUUAUUUAACGAGAAGGAUGAACAUGAGGAUCACCCAUGUGGUAUCAUGG
- apparent Kd [1]: 156 nM
- apparent Kd [2]: 190 nM

Sequence: GUCAGCUCGUGAGGAUAUACAUGUGCUGGAGACAGCACUAAAGAUUUCACAUGAGGAUCACCCAUGUAGAAGGCACGAGCUGAU
- apparent Kd [1]: 16.4 nM
- apparent Kd [2]: 37.4 nM

Sequence: AUAAAACAUGAGGAUCACCCAUGUCAGGAUAUACGAUAUUAAAUUUAAUAUAUUUAUAGUAGAAGGGACAAAUA
- apparent Kd [1]: 50.4 nM
- apparent Kd [2]: 55 nM

Sequence: AUAUCUUGUCGAGGAUAUGUAGUAUUGAUCUGAAAACAUGAGGAUCACCCAUGUAUACGGUGGGUACAGAAGGUGGAUGUAGAA
- apparent Kd [1]: 416 nM
- apparent Kd [2]: 427 nM

Sequence: GCCUUAUCGGUCAGGAUAUACACCCGUCACUUCUUGUAGAAGGGACAUGAGGAUCACCCAUGUACAUUACAUUG
- apparent Kd [1]: 313 nM
- apparent Kd [2]: 177 nM

Sequence: UGGUACUAGAGAGGAUAUGGGAAGAUACAUGAGGAUCACCCAUGUUUAAGAAUGCCGAGAGGCAACUAGAAGGCCCUAGUACCU
- apparent Kd [3]: 490 nM
- apparent Kd [4]: 31.5 nM

Sequence: UGGUACAUGGGAGGAUAUCGUGUAGACACAUGAGGAUCACCCAUGUCGAUGGAGACAUCGGAGAUCGAGAAGGCCCAUGUACCU
- apparent Kd [3]: 84.6 nM
- apparent Kd [4]: 8.81 nM

Sequence: AAUUUACAGGGAGGAUAUACAUGAGGAUCACCCAUGUAAUCAUAUGAUAUUUUUUUUGUAUGAGUGUAGAAGGCCCAAAUAACA
- apparent Kd [1]: 9.27 nM
- apparent Kd [2]: 11.4 nM

Sequence: CAUCAGGUACGAGGAUAUCCGCGAUCUCUUCGAGGAGAAGGCGUACAUGAGGAUCACCCAUGUGGGCGAGACAGACGAAGUCUG
- apparent Kd [1]: 114 nM
- apparent Kd [2]: 59.5 nM

Sequence: CCUAUGUGAGGAUAUCACUGGUCUUUUCAUUGGAUGAUUAGUGAGAAGGCACAUGAGGAUCACCCAUGUCGGUG
- apparent Kd [1]: 28.9 nM
- apparent Kd [2]: 24.2 nM

Sequence: UAGAAAGAUUAAUAUGAUUACAUGAGGAUCACCCAUGUAUAAUAGGAUAUCGACGUCAAUGACGUCGAGAAGGAUUAUACAUAA
- apparent Kd [1]: 53.6 nM
- apparent Kd [2]: 71.2 nM

Sequence: UGAUAGGACAGAGGAUAUACGUGCUAGAGAUACUAGCAAAAUUUCCUCACAUGAGGAUCACCCAUGUAGAAGGCUGUCCUAUCU
- apparent Kd [1]: 47.8 nM
- apparent Kd [2]: 1100 nM

Sequence: GAUUAACAUGAGGAUCACCCAUGUGAGGAUAUGGACUGGCUCACUUUCCGAUUCGAGUCUAGAAGGCGCAUCUU
- apparent Kd [1]: 32.8 nM
- apparent Kd [2]: 35.2 nM

Sequence: AGCUAGUCAGGAUAUACAAACAUGUCAAAAGACGUGAAGGGACAUGAGGAUCACCCAUGUAGAAGGGACUAGCA
- apparent Kd [1]: 66.2 nM
- apparent Kd [2]: 379 nM

Sequence: CAUAUACAGGGAGGAUAUAACAUGAGGAUCACCCAUGUGCAAUCCUCAAUGUUAGAAGGCCCAAUAGAAUCGCAAAAGGCAUCC
- apparent Kd [1]: 8.51 nM
- apparent Kd [2]: 4.96 nM

Sequence: UGUGUUAUCGGAGGAUAUCGAUAUCAAACAUGAGGAUCACCCAUGUUGAGGAUCACCCAUGUUCACGAGAAGGCCGGCGUACUC
- apparent Kd [3]: 112 nM
- apparent Kd [4]: 194 nM

Sequence: GUAGCUAUCGCAGGAUAUCCUCAGGCGAAAGCCACAUGAGGAUCACCCAUGUAAAUAAAGUAUUUGGAGAAGGGCGAUAGCUAC
- apparent Kd [3]: 710 nM
- apparent Kd [4]: 36.1 nM

Sequence: AAAAUGAGUCAAGGAUAUCCGAGCAGAAUGCUAGGAGAAGGUGACAUGAGGAUCACCCAUGUCUCUCCGAGCAUGGUAUUCUCA
- apparent Kd [1]: 27.1 nM
- apparent Kd [2]: 31.9 nM

Sequence: GUGAAGAUAGCAGGAUAUUUAUUUCCUACAUGAGGAUCACCCAUGUAGGUGAUCAGCCGAGUAAAGGAGAAGGGCUAUCUUUAC
- apparent Kd [3]: 30.9 nM
- apparent Kd [4]: 21.3 nM

Sequence: GUGUACAGAGGAUAUACUGGAGCAUGGAAACAUGCAACCUCACAUGAGGAUCACCCAUGUAGAAGGCUGUACAC
- apparent Kd [1]: 334 nM
- apparent Kd [2]: 28.2 nM

Sequence: ACAUGAGGAUCACCCAUGUGAAAACAAUGGCUGACACAGAGAUAGGAUAUAUGUGCAUAUCAAACAUAGAAGGGUCAUAACUGG
- apparent Kd [1]: 50 nM
- apparent Kd [2]: 50.6 nM

Sequence: AGAGAUGACGAAGGAUAUGGAUACAUGAGGAUCACCCAUGUUUAUAUAGUGAAAUUGAUUGAAUUCCAGAAGGUCGAAUAAAAG
- apparent Kd [1]: 46.7 nM
- apparent Kd [2]: 36.9 nM

Sequence: UUUCCACAUGAGGAUCACCCAUGUAAGGAUAUGUAGCGCGGGCUGGUGUCCGAGUGUUACAGAAGGUGCUGGCG
- apparent Kd [1]: 26.3 nM
- apparent Kd [2]: 33.7 nM

Sequence: AUCAGCUCGUCAGGAUAUACGUCACUGCGUCAGCAAUGUGGUAAGAUCACAUGAGGAUCACCCAUGUAGAAGGGACGAGCUGAU
- apparent Kd [1]: 29.9 nM
- apparent Kd [2]: 289 nM

Sequence: UCACAGUGUCGUUAUCCGUAGCGAACAUGAGGAUCACCCAUGUAGGAUAUGUUAUUAAACUAAUAACAGAAGGACGUUGGUCUC
- apparent Kd [1]: 83.2 nM
- apparent Kd [2]: 530 nM

Sequence: UGUAUGGACAGAGGAUAUGCCGAUAGGAUCUACUAUCGAAGAAUCCUCACAUGAGGAUCACCCAUGUAGAAGGCUGUUCAUACU
- apparent Kd [1]: 8.2 nM
- apparent Kd [2]: 34.1 nM

Sequence: AGCUACGUUUCGUAGCAGCUAGGUGAGGAUAUUCAAUUUUUCACAUGAGGAUCACCCAUGUAUGUGAAGAAGGCGCCUAGAAAU
- apparent Kd [3]: 11.1 nM
- apparent Kd [4]: 4.98 nM

Sequence: GUAGCAUACCAAGGAUAUUCAUAUAAUAAGUAAACAUGAGGAUCACCCAUGUAGCGAGAGCCUUGGGAGAAGGUGGAAUGCUAC
- apparent Kd [3]: 58.7 nM
- apparent Kd [4]: 46.7 nM

Sequence: UCGAGUGGUUAGGAUAUCAUUGGUGCAUAUCAUUGAGAAGGAACUACAUGAGGAUCACCCAUGUGGCAGUGAUA
- apparent Kd [1]: 28.2 nM
- apparent Kd [2]: 126 nM

Sequence: UACAUGAGGAUCACCCAUGUUUUGUCGUGUAUGGUAUUUAUCUAGGAUAUCAUUUUAUUUAGGUAUGAGAAGGAGAAUAUUAAU
- apparent Kd [1]: 35.4 nM
- apparent Kd [2]: 36.2 nM

Sequence: UUAUUAAGUGUGAGGAUAUGCUGGUCCUUGGAUCAGCAGAAGGCACAUGAGGAUCACCCAUGUACUUUAUAAAU
- apparent Kd [1]: 15.7 nM
- apparent Kd [2]: 46.6 nM

Sequence: AAAGCAACAUGAGGAUCACCCAUGUAGGAUAUCGCUAUUGUAAUCAUGAAACAUGAUUACAAUAGCGAGAAGGACAUAUGCAAA
- apparent Kd [1]: 11.3 nM
- apparent Kd [2]: 12.9 nM

Sequence: AAGCCCUGAGGAUAUCUCAUCUCGCACAUGAGGAUCACCCAUGUUCUUCUCUGGGUUUCGAGAGAAGGCAGGCCUC
- apparent Kd [1]: 954 nM
- apparent Kd [2]: 641 nM

Sequence: GUGUACGGAGGAUAUGCUGGAAUCUAGCGAAGCUAGGUUCCACAUGAGGAUCACCCAUGUAGAAGGUCGUACAC
- apparent Kd [1]: 39.3 nM
- apparent Kd [2]: 16.1 nM

Sequence: AUUACAUGAGGAUCACCCAUGUACGGCACGUUUCAAAACAGUGAGGAUAUACGAUAUGUAGGAACGUAGAAGGCACUGGGUGCA
- apparent Kd [3]: 82.7 nM
- apparent Kd [4]: 35.9 nM

Sequence: GGGCCCGGUGUGAGGAUAUCGGGUUUGAAAGGGCCCGAGAAGGCACAUGAGGAUCACCCAUGUAAGCCGGGCCC
- apparent Kd [1]: 15.4 nM
- apparent Kd [2]: 14.4 nM

Sequence: CUUUUGUGAGGAUAUCAGUUGUAAAAAAAUAAAAUUACUACUGAGAAGGCACAUGAGGAUCACCCAUGUUCCUC
- apparent Kd [1]: 35 nM
- apparent Kd [2]: 140 nM

Sequence: AACACGCUAACAAGCGACAUGAGGAUCACCCAUGUAAGGACACAGGAUAUCCGGAGUCAUAGGCCGGAGAAGGGUGAUCCUACC
- apparent Kd [3]: 33.4 nM
- apparent Kd [4]: 19.7 nM

Sequence: GGUUAGGACAGAGGAUAUACGUGCUAGAGAUACUAGCAAAAUUUCCUCACAUGAGGAUCACCCAUGUAGAAGGCUGUCCUAUCG
- apparent Kd [1]: 16.4 nM
- apparent Kd [2]: 434 nM

Sequence: GCGUUCUUGUAGAAGGUACAUACAAUAUCUUUUUAACACAUGACACAUGAGGAUCACCCAUGUUGUAAGGAUAUACAUGAACGC
- apparent Kd [3]: 6.8 nM
- apparent Kd [4]: 6.91 nM

Sequence: AAACAUGUCCGAGGAUAUCUGGAAACAUUUCCAAGAGAAGGCGGACAUGAGGAUCACCCAUGUCUCUCCUCAUCAAAUCCGAGU
- apparent Kd [1]: 9.24 nM
- apparent Kd [2]: 89.3 nM

Sequence: GGACGUCACAUCUACAUGAGGAUCACCCAUGUCAAAAGACAUGAGGAUAUGCAUCCUAAUUGGAUGCAGAAGGCAUGGACGUCC
- apparent Kd [3]: 1200 nM
- apparent Kd [4]: 70.2 nM

Sequence: GCCAUGUUAGGAUAUGCCAUUAUACUGCUGGGUAUAGAUUGGUAGAAGGAACAUGAGGAUCACCCAUGUUCGGG
- apparent Kd [1]: 83.9 nM
- apparent Kd [2]: 178 nM

Sequence: UAUUAAUACGAAGGAUAUGGUUACAUGAGGAUCACCCAUGUAUGUAUAUUGAUCUAGAUAUUUAACCAGAAGGUCGGGAGUAAA
- apparent Kd [1]: 39 nM
- apparent Kd [2]: 38.2 nM

Sequence: GAUUUACAUGAGGAUCACCCAUGUGAGGAUAUGGAAUGGCUCAUUGUCUGAUUUCCUUCUAGAAGGCACAUCUG
- apparent Kd [1]: 54.2 nM
- apparent Kd [2]: 54.9 nM

Sequence: AAACACGGACAUGAGGAUCACCCAUGUGGCGAAAGCCUUGGAAGAAGGCCGAUAGCAAAGCUAUCGGAGGAUAUUCAUACCGUG
- apparent Kd [3]: 17.2 nM
- apparent Kd [4]: 5.78 nM

Sequence: GUAGAGUAGUGAGGAUAUACGAGAUCGAUAGAUCGGCGAUCCAAUUAUACAUGAGGAUCACCCAUGUAGAAGGCACUUCUCUAC
- apparent Kd [1]: 12.6 nM
- apparent Kd [2]: 116 nM

Sequence: CUCAUGUGAGGAUAUCAGUAGUAAAAAAAUAAAAUUACUACUGAGAAGGCACAUGAGGAUCACCCAUGUGUCUU
- apparent Kd [1]: 16.3 nM
- apparent Kd [2]: 31.7 nM

Sequence: GGGUACAUCGGAGGAUAUCAUGUAAAUACAUGAGGAUCACCCAUGUCGAUGGAGUCAUCGGAGAUUGAGAAGGCCGAUGUACCG
- apparent Kd [3]: 14 nM
- apparent Kd [4]: 5.75 nM

Sequence: UCCACGUGUGCAGGAUAUCCCACGAGCGCAACAUGAGGAUCACCCAUGUACCUGAGUCUCGGAACGGAGAAGGGUACAUGUUAA
- apparent Kd [3]: 340 nM
- apparent Kd [4]: 45.2 nM
